Assay results reported in article PMC4797071 (ACS chemical neuroscience, 2015).

Experiments:
[1] = Peptide self-assembly by photoinduced cross-linking; assay type: physicochemical; conditions: peptide 36 µM, not cross-linked, boiled, denaturing gel, silver staining
Summary of the method: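 Peptides at 36 µM in PBSA, 1 h at 37 °C, then photo-cross-linked (PICUP) and heated 95 °C for 5 min. Non-cross-linked samples boiled for comparison. Separated on 10–20% Tris-Tricine gel; silver stained.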

[2] = tested on: primary cortical neuronal cells; assay: Aβ induced toxicity, MTS assay with primary neuronal cultures; assay type: cell-based, mice; conditions: for protection from Aβ toxicity at 10 µM peptide: 10 µM Aβ(1–42), MTS, Aβ alone ~35% cell viability
Summary of the method: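 Cortical neurons from E15.5 mouse embryos, matured in neurobasal medium. Aβ(1–42) at 1 mg/mL in PBS, diluted to 10 µM with or without test peptide or mutant TTR at varying doses. Added at 6 DIV alongside vehicle and controls. At 8 DIV, MTS reagent for 2–3 h, absorbance 490 nm. Significance versus vehicle and versus Aβ set at p < 0.05.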

Aβ(1–40) [3] = biological target: T1, Aβ(1–40) (Homo sapiens, UniProt P05067); assay: Thioflavin T; assay type: biochemical; conditions: 28 µM Aβ, 2.8 µM peptide or protein, 37 °C, 1, 5, 24, 48 h
Summary of the method: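 Aβ(1–40) urea/glycine stock diluted into PBSA; 28 µM alone or with 2.8 µM peptide or mutant TTR, incubated at 37 °C. At 1, 5, 24 and 48 h, aliquots diluted 14-fold into 10 µM ThT in PBSA. Excitation 440 nm, emission 460–500 nm; intensity at 480 nm used. Three serial spectra averaged, ThT-in-PBSA background subtracted; some samples from two independent experiments.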

[4] = Peptide self-association by light scattering; assay type: physicochemical; conditions: peptide alone 80 µM, 37 °C, after 1 h of incubation; data not shown
Aβ(1–40) [5] = biological target: T1, Aβ(1–40); assay: Aβ aggregate growth kinetics by dynamic light scattering; assay type: biochemical; conditions: method not specified
Summary of the method: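 Aβ(1–40) relyophilized from 50% ACN and stored as a urea/glycine stock; thawed, sonicated 2 min and diluted into PBSA. 140 µM Aβ alone or with 14 µM peptide, 0.45 µm filtered into a cuvette held at 37 °C. 488 nm laser; intensity at 90° recorded over 10 h and normalized to total mass concentration; z-averaged hydrodynamic diameter from the autocorrelation function by cumulants.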

T1 sequence (P05067 672-711 limits assumed): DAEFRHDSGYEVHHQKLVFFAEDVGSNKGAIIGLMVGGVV

In the case of SKVVT^DPPRYTIAALLSPYSYSQ [LG3], the “bands in the absence of cross-linker” value [1] is reported as ~ 5 kDa, the “protection from Aβ toxicity at 10 µM peptide” value [2] is reported as “no protective effect” and the “effect on ThT fluorescence increase up to 48 h” value (Aβ(1–40) [3]) is reported as “at most a minor inhibitory effect”. For the same substance, the “light scattered above background (self-association)” value [4] was “did not scatter light above background”.
For SKV^DPPTIAALLSPYSYSQ [LG2], the “inhibition of Aβ toxicity (summary statement)” value ([2]; summary, concentration not given) was “nor did they affect Aβ aggregation or inhibit Aβ toxicity” and the “effect on Aβ aggregation (summary statement)” value (Aβ(1–40) [5]) was “nor did they affect Aβ aggregation”.
In the case of “SKV^DPPTIAALLSPYSYSQ (head to tail) [CG2]”, the “protection from Aβ toxicity at 10 µM peptide” value [2] is reported as “no protective effect”.
